Screening data (PubChem)
Dyrk1A ADPGlo: inhibitors of rat Dyrk1A kinase | Q63470 | ADP-Glo luminescence, NFATc1 peptide | inhibition, % at 12.5 µM | 0.43% of 310,000 active; in the data active = inhibition above about 50%;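 also: plate controls were vehicle with enzyme for no effect and no enzyme for full effect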
Rtt109 HAT inh: C. albicans Rtt109 histone acetyltransferase inhibition. purified Rtt109/Vps75, ThioGlo CoA-SH fluorescence, 4 h. inhibition, % at 34.9 µM. 0.16% of 330,000 active. AID 540336;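 active = inhibition of at least 50% in every replicate; inconclusive = best replicate reaches 50% inhibition but some replicates fall short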
Target sequence (Q5AAJ8 whole entry, looked up): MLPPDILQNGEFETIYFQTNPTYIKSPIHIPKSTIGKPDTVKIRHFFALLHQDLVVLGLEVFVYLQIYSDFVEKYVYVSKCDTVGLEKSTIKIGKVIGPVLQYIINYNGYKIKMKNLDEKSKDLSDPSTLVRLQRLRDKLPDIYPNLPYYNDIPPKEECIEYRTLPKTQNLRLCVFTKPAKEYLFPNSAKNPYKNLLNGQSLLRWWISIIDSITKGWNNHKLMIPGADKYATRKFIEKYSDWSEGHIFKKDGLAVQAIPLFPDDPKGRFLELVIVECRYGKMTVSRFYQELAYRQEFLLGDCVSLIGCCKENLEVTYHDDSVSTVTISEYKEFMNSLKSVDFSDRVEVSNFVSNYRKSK
ALR H2O2 inh: human ALR oxidase inhibition via reduced H2O2; P55789; purified ALR, DTT oxidation, H2O2 HRP-luminol luminescence; inhibition, % (no concentration beside the values); 3.8% of 290,000 active;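 active = mean replicate inhibition above about 79%, with every replicate also reaching it, limit read from the data; inconclusive = only one of the two criteria met; inactive = mean below limit and not every replicate reaching it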
CAL PDZ FP-1: blocks peptide binding to the human CAL PDZ domain; 0.92% of 300,000 active; purified CAL PDZ, TMR-peptide fluorescence polarization, 1 h; AID 602252; inhibition, % at 24.9 µM;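 active = mean inhibition of at least 30% with at least half of replicates also reaching 30%; inconclusive = no clear call, values can overlap the other calls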;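 also: 0% = DMSO neutral control and 100% = excess unlabeled competitor peptide PRC23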
CAL PDZ FP-2: human CAL PDZ-peptide interaction inhibition | purified CAL PDZ, TMR-peptide fluorescence polarization, 1 h | Q9HD26 | inhibition, % at 20 µM | 0.02% of 330,000 active;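 active = highest replicate inhibition of at least 40%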;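 also: plate controls were DMSO neutral control wells for no effect and unlabeled competitor peptide control wells for full effect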
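Read-out basis: mP drop reported as inhibition | Assay system: Tagged CAL PDZ protein CerCALP, purified | Benchmarks: Unlabelled peptide for full inhibition, DMSO wells as neutral | Schedule: 1 h incubation at room temperature before polarization reading | Buffer or medium: Sodium phosphate/NaCl buffer pH 7.4 with TCEP, IgG, Thesit | Doses: Single point, 20 µM | Measured by: Fluorescence polarization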
Numbers without * were called inactive; ? = inconclusive; · = not tested or not shown. This is a sample that favours compounds with a hit; in the whole collection about 4.3% have one here.

SMILES	Dyrk1A ADPGlo	Rtt109 HAT inh	ALR H2O2 inh	CAL PDZ FP-1	CAL PDZ FP-2
O=C(NCCN1CCCCC1)Nc1ccc([N+](=O)[O-])cc1	15	51*	7	-2	0
Cc1ccc(NC(=O)CCN2CCC(C(N)=O)CC2)cc1	2	1	1	2	-2
C/C(=N\NC(=O)Cc1c(C)[nH][nH]c1=O)c1ccc(Cl)c(Cl)c1	-2	3	18	-4	-3
O=C(Nc1ccc(Br)c(Cl)c1)c1ccco1	26	-12	-3	46*	·
CSc1nnc2c(n1)c(C)nn2-c1cccc(C)c1	-2	1	95*	4	0
C[C@@H](CSc1ccccc1)CN1CC[C@H](C(C)(C)C)CCC1=O	4	?	-4	1	0
CN(C(=O)COC(=O)c1cc(S(=O)(=O)N2CCOCC2)ccc1F)C1CCS(=O)(=O)C1 (centres undefined)	-7	-5	-1	-3	-3
CCOc1ccc(C(=O)NCC(=O)N2CCCCCCC2)cc1	3	-1	-8	-3	0
O=C(CSc1nc(C2CC2)nc2ccccc12)N1c2ccccc2Sc2ccccc21	0	-3	45	·	-1
O=C(CN1C(=O)S/C(=C\c2ccc(F)cc2)C1=O)Nc1cccc(S(=O)(=O)NCc2ccco2)c1	3	-6	-7	1	-2
O=C(c1cccc2nccnc12)N1CCCC(Nc2ccc(F)c(F)c2)C1 (centres undefined)	-4	-6	7	-2	0
CS/C(=N\S(=O)(=O)c1cccs1)NC(=O)CSc1nc2ccccc2s1	3	5	98*	0	-3
Nc1sc(-c2ccccc2)cc1-c1n[nH]c(=S)n1C1CCCCC1	4	1	98*	·	0
COc1ccc2c(c1OC)C(=O)N1N=C(c3ccc(O)cc3)CC21 (centres undefined)	-7	2	99*	-3	-2
COc1ccccc1CNCC(=O)Nc1ccc(N2CCOCC2)cc1	6	32	99*	4	0
NNC(=O)CNS(=O)(=O)c1ccc([N+](=O)[O-])cc1	-2	·	-25	5	0
CC(=O)Nc1ccc(NCc2ccc(C)s2)cc1	·	4	96*	-5	-1
Cc1cc(=O)oc(C)c1C(=O)NCCc1ccc(F)cc1	·	7	-6	39*	·
O=C1CCCCN1CCc1c[nH]c2ccccc12	-3	-2	87*	2	-2
Cc1ccc(SCCC(=O)NNC(=O)c2ccccc2F)cc1	-1	0	-2	10	0
COC(=O)c1cccc(NC(=O)CCc2c(C)noc2C)c1	-1	-1	-2	2	1
CCn1c(=O)cc(C(F)(F)F)[nH]c1=S	·	-7	-2	-2	-1
CCn1nnc2cc(C(=O)O)ccc21	-4	4	-18	8	1
COCC(=O)N(C)C[C@H]1N[C@@](C)(C(=O)OC)[C@H]2C(=O)N(Cc3ccccc3)C(=O)[C@@H]12	-5	2	·	4	0
CCOc1ccc(N2CC(NC(=O)c3ccc4ccccc4c3)CC2=O)cc1 (centres undefined)	-2	17	·	-7	-2
SMILES	Dyrk1A ADPGlo	Rtt109 HAT inh	ALR H2O2 inh	CAL PDZ FP-1	CAL PDZ FP-2
CC(=O)N1CCN(c2ccc(NC(=O)c3cccc([N+](=O)[O-])c3)cc2)CC1	5	1	45	-3	0
CCN(CC)CCn1c2c(c(SCC(=O)Nc3nc(C)cs3)nc1=O)CCC2	5	-2	99*	7	-3
CCN(Cc1ccncc1)C(=O)c1cc(COc2c(C)cccc2C)on1	-9	-11	-4	-1	-1
O=C(CSc1nc2ccccc2s1)N1CCOCC1	9	11	97*	1	0
C(=NN=C1c2ccccc2-c2ccccc21)c1ccc2c(c1)OCO2	-4	-7	·	-2	-1
CC(/C=C1\SC(=O)N(CCCC(=O)O)C1=O)=C\c1ccccc1	-2	15	97*	-6	-1
CCc1ccccc1NC(=O)CNC(=O)c1cc(C2CC2)nc2c1cnn2C(C)C	-1	17	-1	-4	-1
c1cn2cc(-c3ccc4c(c3)OCO4)nc2s1	9	-29	95*	-1	-1
CC(=O)c1ccc(NC(=O)CNCc2cccs2)cc1	-4	7	·	-1	0
O=C(O)CCC1c2cc3c4cc2OC2Oc5cc6c(cc51)C(CCC(=O)O)c1cc5c7cc1OC(O6)c1cc6cc(c1)Oc1cc(cc(C(=O)O)c1)Oc1cc8cc(c1)C(Oc1cc(c(cc1C5CCC(=O)O)C3CCC(=O)O)OC(O4)c1cc(cc(c1)Oc1cc(cc(C(=O)O)c1)O8)Oc1cc(cc(C(=O)O)c1)Oc1cc(cc2c1)Oc1cc(cc(C(=O)O)c1)O6)O7 (centres undefined)	·	·	98*	·	·
